Legend:
EMT6 = experiment: In vitro cellular toxicity against murine mammary carcinoma EMT6 cell line after 4 hr of compound exposure; format: functional, cell-based; conditions: Mus musculus, EMT6, 4 h
Method in brief: (§1)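 Cells exposed to drug for 4 h, then stained with sulforhodamine B 3 days later. IC50 interpolated as the concentration reducing cell density to 50% of same-plate controls. Values are the mean of 2-6 experiments.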

[1] = Ratio of LC50 values between the least sensitive and most sensitive human cancer cell lines; format: functional
Method in brief: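 NCI 60-cell-line panel covering nine tissue types. LC50 is concentration producing 50% reduction in cells. Value is ratio of LC50 for least sensitive versus most sensitive line.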

[2] = test system: Panel (Carcinoma cell lines); experiment: In vitro drug concentration required for 50% inhibition of 60 different human cancer cell lines compared to controls; format: functional
UV4 = experiment: In vitro cellular toxicity against chinese hamster UV4 cell line after 4 hr of compound exposure; format: functional, cell-based; conditions: Cricetulus griseus, UV4, 4 h; method in brief: as §1
Nucleic Acid = experiment: Tested for its ability to cross-link linearized plasmid DNA pcDNA3 following 18 hr of exposure at 37 degree celsius; format: functional
Method in brief: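 EcoRI-linearized pcDNA3 plasmid (5400 bp), 3'-end labelled with α-32P-dATP by Klenow. 50 ng DNA incubated with drug (DMSO) in TE pH 7.5, 10 µL final volume, 18 h at 37 °C. Denatured with NaOH strand-separation buffer for 5-10 min, then run on 0.8% agarose gel. Double-stranded fraction quantified by phosphorimaging. At least five concentrations tested, 2-4 assays. C50 taken from a 3-parameter logistic fit capped at 100%.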

CHO-AA8 = experiment: In vitro cellular toxicity against chinese hamster AA8 cell line after 4 hr of compound exposure; format: functional, cell-based; conditions: Cricetulus griseus, CHO-AA8, 4 h; method in brief: as §1
SK-OV-3 [3] = experiment: In vitro cellular toxicity against human ovarian carcinoma SKOV3 cell line after 4 hr of compound exposure; format: functional, cell-based; conditions: SK-OV-3, 4 h; method in brief: as §1
Mus musculus [4] = experiment: Average time for WiDr tumor xenograft to reach a diameter of 17 mm following single intravenous injection at day 0 where tumor diameter was 8 mm in mice; format: functional
Method in brief: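 Subcutaneous flank implant of WiDr cells (10^7 cells/mouse) in female CD-1 nude mice. Randomised at mean tumour diameter 8 mm (5-11 mice/group). Single iv dose at predetermined MTD, formulated in 100% DMSO at 0.001 mL/g, on day 0. Calipers used until mean diameter reached 17 mm, then culled. Values are average days to end point; ANOVA with Dunnett's test.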

[5] = Ratio of maximum tolerated dose of intravenous to intraperitoneal injection in mice; format: functional
Method in brief: (§2)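 Female non-tumour-bearing C3H/HeN mice received a single ip or iv injection in 100% DMSO at 0.001 mL/g. Doses stepped in 1.33-fold increments on a fixed scale, with 60-day observation. MTD defined as highest dose giving no deaths in a group of 6 and ≤15% mean body weight loss on day 4. Ratio is iv MTD over ip MTD.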

Mus musculus [6] = experiment: In vivo maximum tolerated dose for single intraperitoneal injection in non tumor-bearing C3H/HeN mice; format: functional; method in brief: as §2
Mus musculus [7] = experiment: In vivo maximum tolerated dose for single intravenous injection in non-tumor-bearing C3H/HeN mice; format: functional; method in brief: as §2
SiHa = experiment: In vitro cytotoxicity against human tumor SiHa cell line was measured as concentration to reduce [3H]thymidine uptake to 50% of that of the controls; format: functional, cell-based
Method in brief: (§3)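 Cell suspensions exposed to drug continuously for 5 days. [3H]thymidine (0.25 µCi/mL, 0.1 µM) plus 5-fluoro-2'-deoxyuridine (0.1 µM) added 4 h before termination. Pronase 2 mg/mL in 4 mM Na4EDTA released adherent cells before aspiration and filtration. IC50 interpolated against same-plate controls. Mean of 2-3 experiments, some single determinations.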

WiDr = experiment: In vitro cytotoxicity against human tumor WiDr cell line was measured as concentration to reduce [3H]thymidine uptake to 50% of that of the controls; format: functional, cell-based; method in brief: as §3
COLO 205 = experiment: In vitro cytotoxicity against human tumor COLO 205 cell line was measured as concentration to reduce [3H]thymidine uptake to 50% of that of the controls; format: functional, cell-based; conditions: COLO 205, 5 days; method in brief: as §3
HT-29 = experiment: In vitro cytotoxicity against human tumor HT-29 cell line was measured as concentration to reduce [3H]thymidine uptake to 50% of that of the controls; format: functional, cell-based; conditions: HT-29, 5 days; method in brief: as §3
SK-OV-3 [8] = experiment: In vitro cytotoxicity against human tumor SKOV3 cell line was measured as concentration to reduce [3H]thymidine uptake to 50% of that of the controls; format: functional, cell-based; conditions: SK-OV-3, 5 days; method in brief: as §3

| Compound | IC50 (EMT6) | Ratio [1] | GI50 [2] | IC50 (UV4) | C50 (Nucleic Acid) | IC50 (CHO-AA8) | IC50 (SK-OV-3 [3]) | Time (Mus musculus [4]) | MTD ratio [5] | MTD (Mus musculus [6]) | MTD (Mus musculus [7]) | IC50 (SiHa) | IC50 (WiDr) | IC50 (COLO 205) | IC50 (HT-29) | IC50 (SK-OV-3 [8]) |
| --- | --- | --- | --- | --- | --- | --- | --- | --- | --- | --- | --- | --- | --- | --- | --- | --- |
| COc1cc2c(cc1OCCCC(=O)N1C[C@H](CCl)c3c1cc(O)c1ccccc31)N=CC1CCCN1C2=O (single isomer, unassigned) | 0.3 nM | 3200 | 13 nM | 0.83 nM | 0.025 µM | 4 nM | 1.9 nM | – | – | – | – | – | – | – | – | – |
| COc1cc2c(cc1OCCCC(=O)N1C[C@@H](CCl)c3c1cc(O)c1ccccc31)N=C[C@@H]1CCCN1C2=O | 0.03 nM | >10000 | < 10 nM | 0.074 nM | 0.017 µM | 0.13 nM | 0.14 nM | 26 days | 100 | 0.00316 µM/kg | 0.316 µM/kg | 0.012 nM | 0.014 nM | 0.037 nM | 0.021 nM | 0.021 nM |
| COc1cc2c(cc1O)N=C[C@@H]1CCCN1C2=O | 1100 nM | – | – | 1500 nM | – | 2000 nM | 1900 nM | – | – | – | – | – | – | – | – | – |
| COc1cc2cc(C(=O)N3C[C@@H](CCl)c4c3cc(O)c3ccccc43)[nH]c2c(OC)c1OC | 0.13 nM | – | – | 0.09 nM | – | 0.21 nM | 0.29 nM | – | – | – | – | – | – | – | – | – |
| COc1cc2c(cc1OCCCCCC(=O)N1C[C@@H](CCl)c3c1cc(O)c1ccccc31)N=C[C@@H]1CCCN1C2=O | 0.0078 nM | >10000 | < 10 nM | 0.023 nM | 0.022 µM | 0.054 nM | 0.032 nM | 40.8 days | 10 | 0.0178 µM/kg | 0.178 µM/kg | 0.0028 nM | 0.0039 nM | 0.0035 nM | 0.0027 nM | 0.0033 nM |
| COc1cc2c(cc1OCCCOc1cc3c(cc1OC)C(=O)N1CCC[C@H]1C=N3)N=C[C@@H]1CCCN1C2=O [DSB-120] | 23 nM | – | – | 86 nM | 0.029 µM | 340 nM | 140 nM | 22.8 days | 4.21 | 1 µM/kg | 4.21 µM/kg | 7.3 nM | 10 nM | 7 nM | 8.7 nM | 6.3 nM |
| COc1cc2c(cc1OCCCCCC(=O)N1CC(C)c3c1cc(O)c1ccccc31)N=C[C@@H]1CCCN1C2=O (stereo partly drawn) | 840 nM | – | – | 2500 nM | – | 4500 nM | 2100 nM | – | – | – | – | – | – | – | – | – |
| COc1cc2c(cc1OCC(=O)N1C[C@H](CCl)c3c1cc(O)c1ccccc31)N=CC1CCCN1C2=O (single isomer, unassigned) | 5 nM | 200 | 91 nM | 6.1 nM | 1.21 µM | 48 nM | 16 nM | – | – | – | – | – | – | – | – | – |
| COc1cc2c(cc1OCCCCC(=O)N1C[C@@H](CCl)c3c1cc(O)c1ccccc31)N=C[C@@H]1CCCN1C2=O | 3.1 nM | 160 | 79 nM | 5.9 nM | 0.56 µM | 11 nM | 11 nM | – | – | – | – | – | – | – | – | – |
| COc1cc2c(cc1OCCCCCC(=O)N1C[C@H](CCl)c3c1cc(O)c1ccccc31)N=CC1CCCN1C2=O (single isomer, unassigned) | 0.56 nM | 2400 | 18 nM | 1.5 nM | 0.13 µM | 4.2 nM | 3 nM | 24.4 days | 17.7 | 0.75 µM/kg | 13.3 µM/kg | 0.2 nM | 0.28 nM | 0.18 nM | 0.25 nM | 0.2 nM |
| CC(=O)N1C[C@@H](CCl)c2c1cc(O)c1ccccc21 | 280 nM | – | – | 59 nM | – | 210 nM | 360 nM | – | – | – | – | – | – | – | – | – |
| COc1cc2c(cc1OCCC(=O)N1C[C@H](CCl)c3c1cc(O)c1ccccc31)N=CC1CCCN1C2=O (single isomer, unassigned) | 300 nM | 35 | 3200 nM | 860 nM | 7.9 µM | 1600 nM | 960 nM | – | – | – | – | – | – | – | – | – |
| COc1cc2c(cc1OCCC(=O)N1C[C@@H](CCl)c3c1cc(O)c1ccccc31)N=C[C@@H]1CCCN1C2=O | 51 nM | 50 | 500 nM | 160 nM | 5 µM | 240 nM | 200 nM | – | – | – | – | – | – | – | – | – |
| COc1cc2c(cc1OCCCCCC(=O)N1C[C@@H](CCl)c3c1cc(O)c1ccccc31)NC(=O)[C@@H]1CCCN1C2=O | 3.2 nM | – | – | 13 nM | – | 29 nM | 6.2 nM | – | – | – | – | – | – | – | – | – |
| CC(=O)N1C[C@H](CCl)c2c1cc(O)c1ccccc21 | 12000 nM | – | – | 1800 nM | – | 14000 nM | 14000 nM | – | – | – | – | – | – | – | – | – |
| COc1cc2c(cc1OCCCCC(=O)N1C[C@H](CCl)c3c1cc(O)c1ccccc31)N=CC1CCCN1C2=O (single isomer, unassigned) | 12 nM | 190 | 130 nM | 14 nM | 1.05 µM | 40 nM | 35 nM | – | – | – | – | – | – | – | – | – |
